Active and inactive are the calls of the source. The rule behind the calls is not given here.
Assays:
[1] = biological target: Human immunodeficiency virus type 1 reverse transcriptase (Human immunodeficiency virus 1) (UniProt Q72547); assay: Binding affinity to HIV-1 6His-tagged reverse transcriptase p66/p51 assessed as compound incorporation into D23/D36 primer/template at 50 uM after 60 mins by PAGE analysis in presence of MgCl2
Summary of the method: (§1)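 Single-turnover incorporation by HIV-1 RT of the chimeric triphosphate as substrate, using radiolabeled D23/D36 primer/template (template base pairs with TTP). Reactions are sampled at a 0 time point, and a negative control lacks Mg2+. Products are resolved by gel electrophoresis to detect an elongated primer band. A mispaired D23/D36B primer/template (dC opposite template dGMP) serves as a comparison.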

[2] = biological target: Human immunodeficiency virus type 1 reverse transcriptase (Human immunodeficiency virus 1) (UniProt Q72547); assay: Ratio of d4T IC50 to compound IC50 for HIV-1 6His-tagged reverse transcriptase p66/p51
[3] = system: Human immunodeficiency virus 1; assay: Ratio of d4T EC50 to compound EC50 for HIV1 3B infected in human MT2 cells; assay type: functional
[4] = Selectivity index, ratio of CC50 for human MT2 cells to EC50 for HIV1 3B; assay type: toxicity, cell-based; conditions: read-out: Ratio CC50/EC50
[5] = system: Human immunodeficiency virus 1; assay: Antiviral activity against HIV1 3B infected in human MT2 cells after 5 days by MTT assay; assay type: functional, organism-based
Summary of the method: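 HIV-1 IIIB replication in MT-2 cell culture, with MTT read-out following a previously published protocol. The nucleoside form was tested. d4T and ddC (NRTI) and TMC120 (NNRTI) were run alongside as positive controls.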

MT2 = assay: (§2) Cytotoxicity against human MT2 cells after 5 days by MTT assay; assay type: cell-based; conditions: mt2, 120 h
Summary of the method: (§3)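 MT-2 cells infected with HIV-1 IIIB are read by MTT assay following a previously published protocol. Inhibition of viral replication gives EC50, and the cytotoxicity read-out gives CC50.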

[6] = biological target: Human immunodeficiency virus type 1 reverse transcriptase (Human immunodeficiency virus 1, UniProt Q72547); assay: Inhibition of HIV-1 6His-tagged reverse transcriptase p66/p51-mediated TTP incorporation into D23/D36 primer/template preincubated for 15 mins followed by D23/D36 primer/template and TTP addition measured after 15 mins by PAGE analysis
Summary of the method: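 Steady-state competition assay measuring inhibition of HIV-1 RT-catalysed TTP incorporation opposite template A into radiolabeled D23/D36 primer/template. Products are resolved on gel across increasing inhibitor concentrations, with a reference NNRTI positive control at 250 nM. Percent RT activity loss is plotted against inhibitor concentration to derive IC50.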

[7] = biological target: Human immunodeficiency virus type 1 reverse transcriptase (Human immunodeficiency virus 1) (UniProt Q72547); assay: Binding affinity to HIV-1 6His-tagged reverse transcriptase p66/p51 assessed as compound incorporation into D23/D36 primer/template at 50 uM after 60 mins by PAGE analysis; summary of the method: as §1
[8] = as §2; assay type: cell-based; conditions: MT2 cells; summary of the method: as §3

SMILES	Activity [1]	Ratio IC50 [2]	Ratio EC50 [3]	selectivity ratio [4]	IC50 [6] [nM]	CC50 at 120 h [8] [nM]	further results
Cc1cc(C#CCCCCCCCC(=O)NCc2cn([C@H]3C[C@H](O)[C@@H](CO[PH](=O)O)O3)c(=O)[nH]c2=O)cc(C)c1Oc1ccnc(Nc2ccc(C#N)cc2)n1	inactive	3000	16	27	4.3		Activity [5]: Active; Activity (MT2): Toxic
Cc1cc(C#CCCCCCCCC(=O)NCc2cn([C@H]3C[C@H](O)[C@@H](COP(=O)(O)OP(=O)(O)OP(=O)(O)O)O3)c(=O)[nH]c2=O)cc(C)c1Oc1ccnc(Nc2ccc(C#N)cc2)n1	Active	2000			6		Activity [7]: inactive
Nc1ccn([C@H]2CC[C@@H](CO)O2)c(=O)n1 [ZALCITABINE]						4000	
Cc1cc(C)c(Nc2ccnc(Nc3ccc(C#N)cc3)n2)c(C)c1 [DAPIVIRINE]						1900	
Cc1cn([C@H]2C=C[C@@H](CO)O2)c(=O)[nH]c1=O [STAVUDINE]						2200	EC50 ([5]; Human immunodeficiency virus 1, 3B, MT2, 120 h): 3600 nM
Cc1cc(C#CCCCCCCCC(=O)NCc2cn([C@H]3C[C@H](O)[C@@H](CO)O3)c(=O)[nH]c2=O)cc(C)c1Oc1ccnc(Nc2ccc(C#N)cc2)n1			30	18			

From ChEMBL document CHEMBL3098078, “Design, Synthesis, and Antiviral Evaluation of Chimeric Inhibitors of HIV Reverse Transcriptase” (ACS Med Chem Lett, 2013)
